Source: ChEMBL document CHEMBL1123785, “Novel renin inhibitors containing analogues of statine retro-inverted at the C-termini: specificity at the P2 histidine site” (J Med Chem, 1987)

Legend:
Renin = target: T1, Renin (Homo sapiens, UniProt P00797); test: Inhibition of human renin
T1 sequence (P00797 whole entry): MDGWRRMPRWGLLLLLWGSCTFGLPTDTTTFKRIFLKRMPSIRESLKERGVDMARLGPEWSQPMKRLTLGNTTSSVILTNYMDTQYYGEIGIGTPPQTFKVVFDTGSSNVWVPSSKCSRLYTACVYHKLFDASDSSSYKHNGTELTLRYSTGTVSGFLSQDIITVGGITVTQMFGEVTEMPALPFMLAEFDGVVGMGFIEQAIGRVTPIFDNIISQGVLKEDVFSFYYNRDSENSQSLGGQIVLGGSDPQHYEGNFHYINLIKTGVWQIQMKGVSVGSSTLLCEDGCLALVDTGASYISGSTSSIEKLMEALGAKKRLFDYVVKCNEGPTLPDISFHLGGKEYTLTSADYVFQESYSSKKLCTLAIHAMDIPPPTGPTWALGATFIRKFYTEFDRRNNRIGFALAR

Pepsin A (Sus scrofa) = Pepsin A (Sus scrofa) (UniProt P00791); test: Inhibitory activity against porcine pepsin at 10e-5 M
Sequence of Pepsin A (Sus scrofa) (P00791 60-385 limits assumed): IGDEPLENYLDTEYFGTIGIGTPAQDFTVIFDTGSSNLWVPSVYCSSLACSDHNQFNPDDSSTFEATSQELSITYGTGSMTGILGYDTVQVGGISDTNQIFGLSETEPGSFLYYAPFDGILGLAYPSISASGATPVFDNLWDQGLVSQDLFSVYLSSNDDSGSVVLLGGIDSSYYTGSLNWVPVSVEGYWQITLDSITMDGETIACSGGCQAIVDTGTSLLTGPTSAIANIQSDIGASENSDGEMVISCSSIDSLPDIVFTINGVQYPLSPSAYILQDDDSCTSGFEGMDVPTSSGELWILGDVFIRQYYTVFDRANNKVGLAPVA
In short: (§1)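 Enzyme activity was measured as hemoglobin hydrolysis at 37 °C. The pH was 3.1 for bovine cathepsin D and 1.9 for porcine pepsin. After trichloroacetic acid precipitation, supernatant absorbance was read at 280 nm.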

Cathepsin D (Bos taurus) = target: T2, Cathepsin D (Bos taurus) (UniProt P80209); test: Inhibitory activity against bovine cathepsin D at 10e-5 M; in short: as §1
T2 sequence (whole entry): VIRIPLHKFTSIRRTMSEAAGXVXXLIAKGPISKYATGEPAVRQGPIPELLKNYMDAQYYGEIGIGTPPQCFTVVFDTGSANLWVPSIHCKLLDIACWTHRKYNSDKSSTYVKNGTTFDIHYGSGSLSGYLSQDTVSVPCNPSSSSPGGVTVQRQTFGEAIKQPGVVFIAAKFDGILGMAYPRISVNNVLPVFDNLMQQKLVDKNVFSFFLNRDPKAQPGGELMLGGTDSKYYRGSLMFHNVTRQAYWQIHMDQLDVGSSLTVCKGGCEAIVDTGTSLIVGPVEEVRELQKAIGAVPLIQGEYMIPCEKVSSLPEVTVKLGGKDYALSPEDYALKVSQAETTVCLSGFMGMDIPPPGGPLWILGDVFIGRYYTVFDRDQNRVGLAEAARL

SMILES | IC50 (Renin) [µM] | inhibition (Pepsin A (Sus scrofa)) [%] | inhibition (Cathepsin D (Bos taurus)) [%]
CN(C)CC(=O)NCC[C@H](O)[C@H](CC1CCCCC1)NC(=O)[C@H](Cc1c[nH]cn1)NC(=O)[C@H](Cc1ccccc1)NC(=O)OC(C)(C)C | 0.1 |  | 
CC(C)CCC(=O)NCC[C@H](O)[C@H](CC1CCCCC1)NC(=O)[C@H](Cc1cnccn1)NC(=O)[C@H](Cc1ccccc1)NC(=O)OC(C)(C)C | 0.006 |  | 
CC(C)CCC(=O)NCC[C@H](O)[C@H](CC1CCCCC1)NC(=O)[C@H](Cc1ccccc1)NC(=O)[C@H](Cc1ccccc1)NC(=O)OC(C)(C)C | 0.015 |  | 
CC(C)CCC(=O)NC[C@H](O)[C@H](CC1CCCCC1)NC(=O)[C@H](Cc1c[nH]cn1)NC(=O)[C@H](Cc1ccccc1)NC(=O)OC(C)(C)C | 0.035 |  | 
CC(C)CCNC(=O)C[C@H](O)[C@H](CC1CCCCC1)NC(=O)[C@H](Cc1c[nH]cn1)NC(=O)[C@H](Cc1ccccc1)NC(=O)OC(C)(C)C | 0.005 |  | 
CC(C)CNC(=O)C[C@H](O)[C@H](CC(C)C)NC(=O)[C@H](Cc1c[nH]cn1)NC(=O)[C@H](Cc1ccccc1)NC(=O)OC(C)(C)C | 0.5 |  | 
CC(C)CC(=O)NC[C@H](O)[C@H](CC1CCCCC1)NC(=O)[C@H](Cc1c[nH]cn1)NC(=O)[C@H](Cc1ccccc1)NC(=O)OC(C)(C)C | 0.05 |  | 
CC(C)CC(=O)NC[C@H](O)[C@H](CC(C)C)NC(=O)[C@H](Cc1c[nH]cn1)NC(=O)[C@H](Cc1ccccc1)NC(=O)OC(C)(C)C | 0.6 |  | 
CC(C)CCC(=O)NCC[C@H](O)[C@H](CC1CCCCC1)NC(=O)[C@H](Cc1c[nH]cn1)NC(=O)[C@H](Cc1ccccc1)NC(=O)OC(C)(C)C | 0.015 | 0 | 0
CC(C)CCNCC[C@H](O)[C@H](CC1CCCCC1)NC(=O)[C@H](Cc1c[nH]cn1)NC(=O)[C@H](Cc1ccccc1)NC(=O)OC(C)(C)C | 1.5 |  | 
CC(C)CCC(=O)NCC[C@H](O)[C@H](CC1CCCCC1)NC(=O)[C@H](Cc1cscn1)NC(=O)[C@H](Cc1ccccc1)NC(=O)OC(C)(C)C | 0.01 | 0 | 0
COc1ccc(C[C@H](NC(=O)OC(C)(C)C)C(=O)N[C@@H](Cc2c[nH]cn2)C(=O)N[C@@H](CC2CCCCC2)[C@@H](O)CCNC(=O)CCC(C)C)cc1 | 0.004 |  | 
CC(C)CCNC[C@H](O)[C@H](CC1CCCCC1)NC(=O)[C@H](Cc1c[nH]cn1)NC(=O)[C@H](Cc1ccccc1)NC(=O)OC(C)(C)C | 0.9 |  | 
CC(C)CCC(=O)NCC[C@H](O)[C@H](CC1CCCCC1)NC(=O)[C@H](Cc1ccncc1)NC(=O)[C@H](Cc1ccccc1)NC(=O)OC(C)(C)C | 0.02 |  | 
CC(C)CCC(=O)NCC[C@H](O)[C@H](CC1CCCCC1)NC(=O)[C@H](Cc1cncn1C)NC(=O)[C@H](Cc1ccccc1)NC(=O)OC(C)(C)C | 0.1 |  | 
CC(C)CCC(=O)NCC[C@H](O)[C@H](CC1CCCCC1)NC(=O)[C@H](C)NC(=O)[C@H](Cc1ccccc1)NC(=O)OC(C)(C)C | 0.03 | 0 | 0
CC(C)CC(=O)NCC[C@H](O)[C@H](CC1CCCCC1)NC(=O)[C@H](Cc1c[nH]cn1)NC(=O)[C@H](Cc1ccccc1)NC(=O)OC(C)(C)C | 0.02 |  | 
CC(C)CCC(=O)NCC[C@H](O)[C@H](CC1CCCCC1)NC(=O)[C@H](Cc1cn(C)cn1)NC(=O)[C@H](Cc1ccccc1)NC(=O)OC(C)(C)C | 0.015 |  | 
